Assay [1] has as its target T1, Tyrosine-protein phosphatase non-receptor type 11 (Homo sapiens) (UniProt Q06124).
T1 sequence (whole entry): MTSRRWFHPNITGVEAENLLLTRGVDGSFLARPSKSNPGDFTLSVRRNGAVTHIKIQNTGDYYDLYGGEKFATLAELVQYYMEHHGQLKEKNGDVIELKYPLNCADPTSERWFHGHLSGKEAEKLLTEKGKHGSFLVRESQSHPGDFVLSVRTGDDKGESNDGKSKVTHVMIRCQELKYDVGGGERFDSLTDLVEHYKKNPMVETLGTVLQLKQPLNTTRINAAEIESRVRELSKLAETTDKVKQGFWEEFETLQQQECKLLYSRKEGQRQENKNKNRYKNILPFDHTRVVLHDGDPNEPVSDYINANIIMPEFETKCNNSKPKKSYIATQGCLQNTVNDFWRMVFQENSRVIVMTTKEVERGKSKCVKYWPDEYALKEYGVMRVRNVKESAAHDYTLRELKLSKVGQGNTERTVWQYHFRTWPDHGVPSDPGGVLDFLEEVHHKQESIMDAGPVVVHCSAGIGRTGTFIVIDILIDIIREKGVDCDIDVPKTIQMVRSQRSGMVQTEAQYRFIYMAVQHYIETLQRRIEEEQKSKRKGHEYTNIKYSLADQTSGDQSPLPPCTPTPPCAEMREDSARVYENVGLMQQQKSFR
Put plainly: Inhibition of phosphatase activity of SHP2 (unknown origin) using pNPP as a substrate at 50 uM after 10 mins by spectrophotometer analysis.

The target of assay [2] is T1, Tyrosine-protein phosphatase non-receptor type 11 (Homo sapiens). Put plainly: Inhibition of SHP2 in human NCI-H1975 cells assessed as reduction of EGF-induced ERK1/2 activation at 40 uM after 60 mins relative to control. Format: cell-based. Put shortly: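 H1975 cells were stimulated with EGF and ERK1/2 and paxillin phosphorylation was assessed by immunoblot. Band intensities were quantified, and pERK1/2/total ERK1/2 or pPaxillin(Y118)/total paxillin ratios were normalized to the reference. Blots are representative of at least two independent experiments, with quantified values given as mean ± SD.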

Assay [3] has the same target. The assay is described as follows: Inhibition of SHP2 in human NCI-H1975 cells assessed as increase in EGF-induced paxillin phosphorylation at Y118 at 40 uM after 60 mins relative to control.
For assay [4], the system named is MDA-MB-231. Put plainly: Cytotoxicity against human MDA-MB-231 cells at 20 to 40 uM by MTT assay. Format: functional, cell-based.
Assay [5] relates to NCI-H1975. The assay is described as follows: Cytotoxicity against human NCI-H1975 cells at 20 to 40 uM by MTT assay. Format: functional, cell-based.
Assay [6] has as its system NCI-H1975. The assay is described as follows: Cytotoxicity against human NCI-H1975 cells by MTT assay. Format: functional, cell-based.
Assay [7] has as its system MDA-MB-231. Put plainly: Cytotoxicity against human MDA-MB-231 cells by MTT assay. Format: functional, cell-based.

The source made the active and inactive calls. No cut-off for these calls is given here.

For `O=C(O)C(=O)Nc1ccc(CNC(=O)C(c2ccccc2)S(=O)(=O)O)cc1` (stereo not given), in assay [1], the inhibition result was “inactive”.

Consider `O=C(O)C(=O)NCc1ccc(NC(=O)C(c2ccccc2)S(=O)(=O)O)cc1` (stereo not given), for which the inhibition entry in assay [1] is “inactive”.

On to `O=C(Nc1ccccc1)C(=O)Nc1ccc(NC(=O)C(c2ccccc2)S(=O)(=O)O)cc1` (stereo not given), for which the results for the fold change (FC) in assay [2] and in assay [3] were 1 and 1.1, respectively. Moreover, the outcome with MDA-MB-231 [4] and with NCI-H1975 [5] was inactive.

With `O=C(O)C(=O)Nc1cccc(NC(=O)C(c2ccccc2)S(=O)(=O)O)c1` (stereo not given), the inhibition entry in assay [1] was “inactive”.

Take `CC(C)c1ccc(NC(=O)C(=O)Nc2ccc(NC(=O)C(c3ccccc3)S(=O)(=O)O)cc2)cc1` (stereo not given): the Activity entry in the assay on NCI-H1975 [6] and in the assay on MDA-MB-231 [7] was “Dose-dependent effect” each time.

In the case of `O=C(O)C(=O)Nc1ccc(NC(=O)C(c2ccccc2)S(=O)(=O)O)cc1` (stereo not given), the inhibition entry in assay [1] was “inactive”.

Values taken from ChEMBL document CHEMBL3608232, “Exploring the Existing Drug Space for Novel pTyr Mimetic and SHP2 Inhibitors” (ACS Med Chem Lett, 2015).
